Laboratory results from ChEMBL document CHEMBL4610092, “Cytotoxic Nitrogenated Azaphilones from the Deep-Sea-Derived Fungus Chaetomium globosum MP4-S01-7” (J Nat Prod, 2020).

Legend:
MGC-803 [1] = assay: Cytotoxicity against human MGC803 cells assessed as reduction in cell viability measured after 72 hrs by CCK8 assay; format: functional, cell-based; conditions: MGC-803, 72 h
In short: (§1)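 MGC803 or AGS cells (RPMI 1640, 10% FBS, 5% CO₂, 37 °C) plated at 3 × 10³ per well overnight, then exposed to 0.1–10 μM for 72 h. Viability was read by CCK8 absorbance at 450 nm, and IC₅₀ was calculated from the concentration series.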

AGS [2] = assay: Cytotoxicity against human AGS cells assessed as reduction in cell viability measured after 72 hrs by CCK8 assay; format: functional, cell-based; in short: as §1
AGS [3] = assay: Induction of apoptosis in human AGS cells assessed as early apoptotic cells at 5 uM measured after 48 hrs FITC-A/PE-A staining based flow cytometry (reference value: 1.77 to 2.91%); format: functional
AGS [4] = assay: Induction of apoptosis in human AGS cells assessed as viable cells at 0.2 uM measured after 48 hrs FITC-A/PE-A staining based flow cytometry (reference value: 92.05 to 93.85%); format: functional; conditions: read-out: Activity
AGS [5] = assay: Induction of apoptosis in human AGS cells assessed as late apoptotic cells at 0.2 uM measured after 48 hrs FITC-A/PE-A staining based flow cytometry (reference value: 1.89 to 3.49%); format: functional
MGC-803 [6] = assay: Induction of apoptosis in human MGC803 cells assessed as early apoptotic cells at 0.5 uM measured after 48 hrs FITC-A/PE-A staining based flow cytometry (reference value: 0.59 to 3.54%); format: functional
MGC-803 [7] = assay: Cell cycle arrest in human MGC803 cells assessed as accumulation at S-phase at 1 uM measured after 24 hrs by propidium iodide staining based flow cytometry (reference value: 33%); format: functional
MGC-803 [8] = assay: Cell cycle arrest in human MGC803 cells assessed as increase in accumulation at G1-phase measured after 24 hrs by propidium iodide staining based flow cytometry; format: functional
MGC-803 [9] = assay: Cell cycle arrest in human MGC803 cells assessed as accumulation at G1-phase at 0.2 uM measured after 24 hrs by propidium iodide staining based flow cytometry (reference value: 45%); format: functional
AGS [10] = assay: Induction of apoptosis in human AGS cells assessed as late apoptotic cells at 1 uM measured after 48 hrs FITC-A/PE-A staining based flow cytometry (reference value: 1.89 to 3.49%); format: functional
MGC-803 [11] = assay: Induction of apoptosis in human MGC803 cells assessed as late apoptotic cells at 0.2 uM measured after 48 hrs FITC-A/PE-A staining based flow cytometry (reference value: 0.9 to 2.18%); format: functional
MGC-803 [12] = assay: Induction of apoptosis in human MGC803 cells assessed as early apoptotic cells at 0.2 uM measured after 48 hrs FITC-A/PE-A staining based flow cytometry (reference value: 0.59 to 3.54%); format: functional
MGC-803 [13] = assay: Induction of apoptosis in human MGC803 cells assessed as viable cells at 1 uM measured after 48 hrs FITC-A/PE-A staining based flow cytometry (reference value: 94.89 to 96.41%); format: functional; conditions: MGC-803, 48 h, read-out: Activity
MGC-803 [14] = assay: Cell cycle arrest in human MGC803 cells assessed as accumulation at G2/M-phase at 0.5 uM measured after 24 hrs by propidium iodide staining based flow cytometry (reference value: 22%); format: functional
AGS [15] = assay: Induction of apoptosis in human AGS cells assessed as necrotic cells at 0.2 uM measured after 48 hrs FITC-A/PE-A staining based flow cytometry (reference value: 1.35 to 2.69%); format: functional
AGS [16] = assay: Induction of apoptosis in human AGS cells assessed as late apoptotic cells at 0.5 uM measured after 48 hrs FITC-A/PE-A staining based flow cytometry (reference value: 1.89 to 3.49%); format: functional
AGS [17] = assay: Induction of apoptosis in human AGS cells assessed as early apoptotic cells at 1 uM measured after 48 hrs FITC-A/PE-A staining based flow cytometry (reference value: 1.77 to 2.91%); format: functional
AGS [18] = assay: Induction of apoptosis in human AGS cells assessed as early apoptotic cells at 0.5 uM measured after 48 hrs FITC-A/PE-A staining based flow cytometry (reference value: 1.77 to 2.91%); format: functional
MGC-803 [19] = assay: Induction of apoptosis in human MGC803 cells assessed as early apoptotic cells at 1 uM measured after 48 hrs FITC-A/PE-A staining based flow cytometry (reference value: 0.59 to 3.54%); format: functional
MGC-803 [20] = assay: Induction of apoptosis in human MGC803 cells assessed as viable cells at 0.2 uM measured after 48 hrs FITC-A/PE-A staining based flow cytometry (reference value: 94.89 to 96.41%); format: functional; conditions: MGC-803, 48 h, read-out: Activity
MGC-803 [21] = assay: Induction of apoptosis in human MGC803 cells measured after 48 hrs FITC-A/PE-A staining based flow cytometry; format: functional, cell-based
AGS [22] = assay: Induction of apoptosis in human AGS cells assessed as early apoptotic cells at 0.2 uM measured after 48 hrs FITC-A/PE-A staining based flow cytometry (reference value: 1.77 to 2.91%); format: functional
MGC-803 [23] = assay: Induction of apoptosis in human MGC803 cells assessed as early apoptotic cells at 5 uM measured after 48 hrs FITC-A/PE-A staining based flow cytometry (reference value: 0.59 to 3.54%); format: functional
MGC-803 [24] = assay: Induction of apoptosis in human MGC803 cells assessed as necrotic cells at 5 uM measured after 48 hrs FITC-A/PE-A staining based flow cytometry (reference value: 0.9 to 2.18%); format: functional
MGC-803 [25] = assay: Cell cycle arrest in human MGC803 cells assessed as accumulation at S-phase at 0.5 uM measured after 24 hrs by propidium iodide staining based flow cytometry (reference value: 33%); format: functional
MGC-803 [26] = assay: Induction of apoptosis in human MGC803 cells assessed as viable cells at 0.5 uM measured after 48 hrs FITC-A/PE-A staining based flow cytometry (reference value: 94.89 to 96.41%); format: functional; conditions: MGC-803, 48 h, read-out: Activity
MGC-803 [27] = assay: Cell cycle arrest in human MGC803 cells assessed as accumulation at G2/M-phase at 1 uM measured after 24 hrs by propidium iodide staining based flow cytometry (reference value: 22%); format: functional
MGC-803 [28] = assay: Cell cycle arrest in human MGC803 cells assessed as accumulation at G1-phase at 0.5 uM measured after 24 hrs by propidium iodide staining based flow cytometry (reference value: 45%); format: functional
MGC-803 [29] = assay: Cell cycle arrest in human MGC803 cells assessed as accumulation at S-phase at 0.2 uM measured after 24 hrs by propidium iodide staining based flow cytometry (reference value: 33%); format: functional
MGC-803 [30] = assay: Induction of apoptosis in human MGC803 cells assessed as necrotic cells at 1 uM measured after 48 hrs FITC-A/PE-A staining based flow cytometry (reference value: 0.9 to 2.18%); format: functional
AGS [31] = assay: Induction of apoptosis in human AGS cells assessed as viable cells at 0.5 uM measured after 48 hrs FITC-A/PE-A staining based flow cytometry (reference value: 92.05 to 93.85%); format: functional; conditions: read-out: Activity
MGC-803 [32] = assay: Induction of apoptosis in human MGC803 cells assessed as late apoptotic cells at 1 uM measured after 48 hrs FITC-A/PE-A staining based flow cytometry (reference value: 0.67 to 0.82%); format: functional
MGC-803 [33] = assay: Induction of apoptosis in human MGC803 cells assessed as viable cells at 5 uM measured after 48 hrs FITC-A/PE-A staining based flow cytometry (reference value: 94.89 to 96.41%); format: functional; conditions: MGC-803, 48 h, read-out: Activity
AGS [34] = assay: Induction of apoptosis in human AGS cells measured after 48 hrs FITC-A/PE-A staining based flow cytometry; format: functional, cell-based
AGS [35] = assay: Induction of apoptosis in human AGS cells assessed as late apoptotic cells at 5 uM measured after 48 hrs FITC-A/PE-A staining based flow cytometry (reference value: 1.89 to 3.49%); format: functional
AGS [36] = assay: Induction of apoptosis in human AGS cells assessed as viable cells at 5 uM measured after 48 hrs FITC-A/PE-A staining based flow cytometry (reference value: 92.05 to 93.85%); format: functional; conditions: read-out: Activity
MGC-803 [37] = assay: Cell cycle arrest in human MGC803 cells assessed as accumulation at G1-phase at 1 uM measured after 24 hrs by propidium iodide staining based flow cytometry (reference value: 45%); format: functional
AGS [38] = assay: Induction of apoptosis in human AGS cells assessed as viable cells at 1 uM measured after 48 hrs FITC-A/PE-A staining based flow cytometry (reference value: 92.05 to 93.85%); format: functional; conditions: read-out: Activity
MGC-803 [39] = assay: Induction of apoptosis in human MGC803 cells assessed as late apoptotic cells at 5 uM measured after 48 hrs FITC-A/PE-A staining based flow cytometry (reference value: 0.67 to 0.82%); format: functional
MGC-803 [40] = assay: Induction of apoptosis in human MGC803 cells assessed as necrotic cells at 0.5 uM measured after 48 hrs FITC-A/PE-A staining based flow cytometry (reference value: 0.9 to 2.18%); format: functional
MGC-803 [41] = assay: Induction of apoptosis in human MGC803 cells assessed as necrotic cells at 0.2 uM measured after 48 hrs FITC-A/PE-A staining based flow cytometry (reference value: 0.9 to 2.18%); format: functional
AGS [42] = assay: Induction of apoptosis in human AGS cells assessed as necrotic cells at 5 uM measured after 48 hrs FITC-A/PE-A staining based flow cytometry (reference value: 1.35 to 2.69%); format: functional
AGS [43] = assay: Induction of apoptosis in human AGS cells assessed as necrotic cells at 0.5 uM measured after 48 hrs FITC-A/PE-A staining based flow cytometry (reference value: 1.35 to 2.69%); format: functional
AGS [44] = assay: Induction of apoptosis in human AGS cells assessed as necrotic cells at 1 uM measured after 48 hrs FITC-A/PE-A staining based flow cytometry (reference value: 1.35 to 2.69%); format: functional
MGC-803 [45] = assay: Cell cycle arrest in human MGC803 cells assessed as accumulation at G2/M-phase at 0.2 uM measured after 24 hrs by propidium iodide staining based flow cytometry (reference value: 22%); format: functional
MGC-803 [46] = assay: Induction of apoptosis in human MGC803 cells assessed as late apoptotic cells at 0.5 uM measured after 48 hrs FITC-A/PE-A staining based flow cytometry (reference value: 0.9 to 2.18%); format: functional

CCC(=O)C1=C2C3=CN(CC=C(C)C)C(/C=C/[C@@H](C)CC)=CC3=C(Cl)C(=O)[C@@]2(C)OC1=O
IC50 (MGC-803 [1]): 5800 nM | IC50 (AGS [2]): > 10000 nM

CCC(=O)C1=C2C3=CN(C/C=C(\C)CCC=C(C)C)C(/C=C/[C@@H](C)CC)=CC3=C(Cl)C(=O)[C@@]2(C)OC1=O
IC50 (MGC-803 [1]): 2200 nM | IC50 (AGS [2]): 1200 nM

CC[C@H](C)/C=C/C1=CC2=C(Cl)C(=O)[C@@]3(C)OC(=O)C(C(=O)[C@H](C)[C@@H](C)O)=C3C2=CN1CC=C(C)C
IC50 (MGC-803 [1]): 2700 nM | IC50 (AGS [2]): 6500 nM

C/C=C(\C)C(=O)C1=C2C3=CN(C/C=C(\C)CCC=C(C)C)C(/C=C/[C@@H](C)CC)=CC3=C(Cl)C(=O)[C@@]2(C)OC1=O
IC50 (MGC-803 [1]): 720 nM | IC50 (AGS [2]): 120 nM

CC[C@H](C)/C=C/C1=CC2=C(Cl)C(=O)[C@@]3(C)OC(=O)C(C(=O)[C@@H](C)[C@@H](C)O)=C3C2=CN1C/C=C(\C)CCC=C(C)C
Activity (AGS [3]): 1.86% | viability at 0.2 µM (AGS [4]): 93.2% | Activity (AGS [5]): 2.69% | Activity (MGC-803 [6]): 2.65% | Activity (MGC-803 [7]): 32% | Activity (MGC-803 [8]): Dose-dependent effect | Activity (MGC-803 [9]): 48% | Activity (AGS [10]): 35.16% | Activity (MGC-803 [11]): 2.23% | Activity (MGC-803 [12]): 2.96% | viability at 1 µM (MGC-803 [13]): 71.7% | Activity (MGC-803 [14]): 24% | IC50 (MGC-803 [1]): 460 nM | Activity (AGS [15]): 1.37% | Activity (AGS [16]): 3.01% | Activity (AGS [17]): 16.5% | Activity (AGS [18]): 5.89% | Activity (MGC-803 [19]): 4.16% | viability at 0.2 µM (MGC-803 [20]): 90.7% | Activity (MGC-803 [21]): Dose-dependent effect | Activity (AGS [22]): 2.78% | Activity (MGC-803 [23]): 6.2% | Activity (MGC-803 [24]): 5.03% | Activity (MGC-803 [25]): 28% | viability at 0.5 µM (MGC-803 [26]): 91.3% | Activity (MGC-803 [27]): 9.4% | Activity (MGC-803 [28]): 48% | Activity (MGC-803 [29]): 30% | Activity (MGC-803 [30]): 6.01% | viability at 0.5 µM (AGS [31]): 88.2% | Activity (MGC-803 [32]): 18.17% | IC50 (AGS [2]): 620 nM | viability at 5 µM (MGC-803 [33]): 20.1% | Activity (AGS [34]): Dose-dependent effect | Activity (AGS [35]): 86.77% | viability at 5 µM (AGS [36]): 8.93% | Activity (MGC-803 [37]): 58% | viability at 1 µM (AGS [38]): 45% | Activity (MGC-803 [39]): 68.63% | Activity (MGC-803 [40]): 3.23% | Activity (MGC-803 [41]): 4.06% | Activity (AGS [42]): 2.44% | Activity (AGS [43]): 2.85% | Activity (AGS [44]): 3.36% | Activity (MGC-803 [45]): 23% | Activity (MGC-803 [46]): 2.85%

CC[C@H](C)/C=C/C1=CC2=C(Cl)C(=O)[C@@]3(C)OC(=O)C(C(=O)[C@@H](C)[C@@H](C)O)=C3C2=CO1 [CHAETOVIRIDIN A]
IC50 (MGC-803 [1]): > 10000 nM | IC50 (AGS [2]): > 10000 nM
